# In ChEMBL document CHEMBL4414644, “A New Approach of Mitigating CYP3A4 Induction Led to the Discovery of Potent Hepatitis B Virus (HBV) Capsid Inhibitor with Optimal ADMET Profiles” (J Med Chem, 2019):
# Activity calls are given as the source filed them.
# Experiments:
# [1] = Cytotoxicity in human HepDE19 cells assessed as reduction in cell viability incubated for 5 days by CCK8 assay; assay type: cell-based
# In short: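 HepDE19 cells were grown in DMEM-F12 with 10% FBS, penicillin/streptomycin and 0.5 mg/mL G418, then seeded at 5 × 10^3 cells/well. Compound exposure lasted 5 days. Viability was read with CCK-8 after 2 h at 37 °C, measuring OD450 and OD630. CC50 was the concentration killing 50% of cells; duplicate runs.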
# [2] = Induction of CYP3A4 gene expression in cryopreserved human hepatocytes assessed as increase in CYP3A4 mRNA level at 10 uM incubated for 24 hrs by qRT-PCR analysis relative to rifampicin; assay type: ADME, cell-based
# In short: (§1)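 Cryopreserved hepatocytes from one human donor were seeded at 1 × 10^6 cells/mL and cultured 24 h in serum-free Williams E. Compounds at 0.1, 1.0 and 10 µM (0.1% DMSO) were added in triplicate for 24 h, with vehicle wells as negative controls. Positive controls were omeprazole for CYP1A2, phenobarbital for CYP2B6 and rifampicin for CYP3A4. mRNA was measured by TaqMan qRT-PCR normalised to PPIA (2^-ΔΔCT) and expressed as % of the positive control.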
# [3] = Induction of CYP3A4 gene expression in cryopreserved human hepatocytes assessed as increase in CYP3A4 mRNA level at 0.1 uM incubated for 24 hrs by qRT-PCR analysis relative to rifampicin; assay type: ADME, cell-based; in short: as §1
# [4] = Induction of CYP3A4 gene expression in cryopreserved human hepatocytes assessed as increase in CYP3A4 mRNA level at 1 uM incubated for 24 hrs by qRT-PCR analysis relative to rifampicin; assay type: ADME, cell-based; in short: as §1
# [5] = Induction of CYP1A2 gene expression in cryopreserved human hepatocytes assessed as increase in CYP1A2 mRNA level at 0.1 uM incubated for 24 hrs by qRT-PCR analysis relative to omeprazole; assay type: ADME, cell-based; in short: as §1
# [6] = Induction of CYP1A2 gene expression in cryopreserved human hepatocytes assessed as increase in CYP1A2 mRNA level at 1 uM incubated for 24 hrs by qRT-PCR analysis relative to omeprazole; assay type: ADME, cell-based; in short: as §1
# [7] = Induction of CYP1A2 gene expression in cryopreserved human hepatocytes assessed as increase in CYP1A2 mRNA level at 10 uM incubated for 24 hrs by qRT-PCR analysis relative to omeprazole; assay type: ADME, cell-based; in short: as §1
# [8] = Apparent partition coefficient, logD of the compound at pH 7.4; assay type: physicochemical; settings: octanol/water
# [9] = Ionization constant (acid), pKa of the compound; assay type: physicochemical
# [10] = Ionization constant (base), pKa of the compound; assay type: physicochemical
# [11] = Solubility in pH 6.5 phosphate buffer stirred for 1 hr and shaken for 2 hrs by HPLC-UV based LYSA solubility assay; assay type: physicochemical
# In short: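 Duplicate samples from 10 mM DMSO stock were dried, taken up in 0.05 M phosphate pH 6.5, stirred 1 h, shaken 2 h and left overnight. They were then filtered and the filtrate plus a 1/10 dilution analysed by HPLC-UV. Quantification used a four-point calibration; results in µg/mL.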
# [12] = Permeability at 150 uM by PAMPA; assay type: ADME; settings: read-out: permeability
# In short: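 PAMPA: DMSO stock was diluted to 150 µM (<2% DMSO) in donor buffer of 0.05 M MOPSO pH 6.5 with 0.5% glycocholic acid. The acceptor was 0.05 M MOPSO pH 6.5. The membrane was 10% egg lecithin with 0.5% cholesterol in dodecane. Donor and acceptor concentrations were read at start and at ~18 h; results in 10^-6 cm/s.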
# [13] = Unbound fraction in human plasma at 1000 nM incubated for 5 hrs by LC-MS/MS analysis detection based equilibrium dialysis assay; assay type: ADME, cell-free
# In short: (§2)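 Equilibrium dialysis of pooled plasma against Soerensen buffer pH 7.4 used a 12–14 kDa cutoff membrane. Compounds were run in cassettes of 2–5 at 1000 nM total, with diazepam as the membrane-integrity control. Dialysis ran 5 h at 37 °C under 5% CO2, followed by LC–MS/MS of both compartments. Unbound fraction is the average of 3 tests.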
# [14] = Unbound fraction in mouse plasma at 1000 nM incubated for 5 hrs by LC-MS/MS analysis detection based equilibrium dialysis assay; assay type: ADME, cell-free; in short: as §2
# [15] = Half life in BALB/c mouse at 1 mg/kg, iv by LC-MS/MS analysis; assay type: ADME, organism-based; settings: in vivo
# In short: (§3)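 Female BALB/c mice (16–22 g; 12 animals) got a single IV dose of 1 mg/kg in 5% DMSO/40% PEG400/55% saline. Blood was taken into EDTA-K2 and spun at 2000 g for 5 min at 4 °C. Plasma was stored at -80 °C and quantified by LC–MS/MS. Parameters came from non-compartmental analysis, with BLQ values omitted.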
# [16] = Volume of distribution at steady state in BALB/c mouse at 1 mg/kg, iv by LC-MS/MS analysis; assay type: ADME, organism-based; settings: in vivo, read-out: Vdss; in short: as §3
# [17] = Plasma clearance in BALB/c mouse at 1 mg/kg, iv by LC-MS/MS analysis; assay type: ADME, organism-based; in short: as §3
# [18] = Cmax in BALB/c mouse at 3 mg/kg, po by LC-MS/MS analysis; assay type: ADME, organism-based; set-up: dose 3 mg/kg, route oral; settings: in vivo
# In short: (§4)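 Female BALB/c mice (16–22 g; 21 animals) got a single oral dose of 3 mg/kg in 2% Klucel, Tween 80, 0.1% parabens in water. EDTA-K2 plasma was taken at each time point. Livers were harvested right after blood sampling, rinsed in cold saline, weighed and snap-frozen. Both matrices were quantified by LC–MS/MS and analysed non-compartmentally, omitting BLQs.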
# [19] = AUC (0 to infinity) in BALB/c mouse at 1 mg/kg, iv by LC-MS/MS analysis; assay type: ADME, organism-based; set-up: dose 1 mg/kg, route intravenous, time infinity; settings: in vivo; in short: as §3
# [20] = AUC (0 to infinity) in BALB/c mouse plasma at 3 mg/kg, po by LC-MS/MS analysis; assay type: ADME, organism-based; set-up: dose 3 mg/kg, route oral, time infinity; in short: as §4
# [21] = Oral bioavailability in BALB/c mouse at 3 mg/kg by LC-MS/MS analysis; assay type: ADME, organism-based; settings: in vivo; in short: as §4
# [22] = AUC (0 to infinity) in BALB/c mouse liver at 3 mg/kg, po by LC-MS/MS analysis; assay type: ADME, organism-based; set-up: dose 3 mg/kg, route oral, time infinity; in short: as §4
# [23] = Drug metabolism in cryopreserved human hepatocytes assessed as glucuronide conjugation of carboxylic acid group at 1 uM incubated up to 120 mins by LC-MS/MS analysis; assay type: ADME, cell-based, Hepatocyte; settings: 2 h
# Hepatitis B virus [24] = assay: Antiviral activity against HBV infected in BALB/c mouse hydrodynamic injection model hydrodynamically injected with replication-competent HBV DNA plasmid assessed as reduction in HBV DNA level in liver at 3 mg/kg, po BID for 5 days by RT-qPCR analysis; assay type: functional, organism-based
# In short: (§5)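 Used female BALB/c mice aged 6–8 weeks carrying an HBV genotype D genome delivered by tail-vein hydrodynamic plasmid injection. Animals received vehicle or drug orally at the stated frequency for 5 days. Plasma and liver were sampled at set time points, and HBV DNA was quantified by real-time qPCR. Error bars are SEM.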
# Hepatitis B virus [25] = assay: Antiviral activity against HBV infected in BALB/c mouse hydrodynamic injection model hydrodynamically injected with replication-competent HBV DNA plasmid assessed as reduction in HBV DNA level in liver at 12 mg/kg, po BID for 5 days by RT-qPCR analysis; assay type: functional, organism-based; in short: as §5
# Hepatitis B virus [26] = assay: Antiviral activity against HBV infected in BALB/c mouse hydrodynamic injection model hydrodynamically injected with replication-competent HBV DNA plasmid assessed as reduction in HBV DNA level in plasma at 3 mg/kg, po BID for 5 days by RT-qPCR analysis; assay type: functional, organism-based; in short: as §5
# Hepatitis B virus [27] = assay: Antiviral activity against HBV infected in BALB/c mouse hydrodynamic injection model hydrodynamically injected with replication-competent HBV DNA plasmid assessed as reduction in HBV DNA level in plasma at 12 mg/kg, po BID for 5 days by RT-qPCR analysis; assay type: functional, organism-based; in short: as §5
# [28] = molecular target: Voltage-gated inwardly rectifying potassium channel KCNH2 (Homo sapiens, UniProt Q12809); assay: Inhibition of human ERG
# [29] = Toxicity in rat by 5-day mini-tox study; settings: in vivo, 120 h
# in vivo = settings: BALB/c, mouse, liver/plasma, po, 3 mg/kg
# [30] = Induction of CYP2B6 gene expression in cryopreserved human hepatocytes assessed as increase in CYP2B6 mRNA level at 1 uM incubated for 24 hrs by qRT-PCR analysis relative to phenobarbital
# [31] = Induction of CYP2B6 gene expression in cryopreserved human hepatocytes assessed as increase in CYP2B6 mRNA level at 10 uM incubated for 24 hrs by qRT-PCR analysis relative to phenobarbital
# [32] = Induction of CYP2B6 gene expression in cryopreserved human hepatocytes assessed as increase in CYP2B6 mRNA level at 0.1 uM incubated for 24 hrs by qRT-PCR analysis relative to phenobarbital
# Voltage-gated inwardly rectifying potassium channel KCNH2, sequence (Q12809 whole entry): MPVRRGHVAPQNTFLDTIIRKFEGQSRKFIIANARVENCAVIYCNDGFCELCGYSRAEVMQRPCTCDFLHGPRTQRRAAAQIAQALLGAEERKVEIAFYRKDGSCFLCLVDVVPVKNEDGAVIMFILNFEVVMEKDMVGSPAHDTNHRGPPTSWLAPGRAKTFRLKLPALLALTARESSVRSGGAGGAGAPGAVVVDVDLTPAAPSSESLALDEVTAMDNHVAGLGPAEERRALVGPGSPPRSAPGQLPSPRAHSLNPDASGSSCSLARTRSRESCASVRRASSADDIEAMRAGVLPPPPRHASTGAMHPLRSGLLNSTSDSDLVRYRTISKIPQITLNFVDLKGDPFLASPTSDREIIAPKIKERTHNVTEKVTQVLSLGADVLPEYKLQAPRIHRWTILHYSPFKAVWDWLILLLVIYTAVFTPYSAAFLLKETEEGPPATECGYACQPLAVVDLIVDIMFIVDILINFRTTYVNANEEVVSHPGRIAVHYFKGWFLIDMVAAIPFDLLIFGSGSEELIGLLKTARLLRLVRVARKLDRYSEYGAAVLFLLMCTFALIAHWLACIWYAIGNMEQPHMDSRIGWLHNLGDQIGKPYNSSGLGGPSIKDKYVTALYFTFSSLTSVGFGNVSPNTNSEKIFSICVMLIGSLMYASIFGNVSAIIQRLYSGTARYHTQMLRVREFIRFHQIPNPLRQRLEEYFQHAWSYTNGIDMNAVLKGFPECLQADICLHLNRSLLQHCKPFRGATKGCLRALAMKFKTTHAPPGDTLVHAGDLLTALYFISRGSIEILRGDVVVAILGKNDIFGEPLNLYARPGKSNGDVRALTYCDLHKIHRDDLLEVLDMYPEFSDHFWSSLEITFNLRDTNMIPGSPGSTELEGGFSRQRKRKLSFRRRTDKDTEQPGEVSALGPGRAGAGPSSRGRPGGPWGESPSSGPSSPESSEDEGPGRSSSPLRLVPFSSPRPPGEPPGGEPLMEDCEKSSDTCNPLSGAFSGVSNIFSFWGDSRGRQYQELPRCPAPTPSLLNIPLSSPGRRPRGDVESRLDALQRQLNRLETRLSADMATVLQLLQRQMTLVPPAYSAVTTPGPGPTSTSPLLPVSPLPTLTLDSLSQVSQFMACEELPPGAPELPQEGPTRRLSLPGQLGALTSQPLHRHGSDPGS
compound,measurement,setting,value
CCOC(=O)C1=C(CN2CCOC[C@H]2C(=O)O)NC(c2nccs2)=N[C@H]1c1ccc(C)c(F)c1,CC50 at 120 h,[1],85 µM
same,Activity,[2],40%
COC(=O)C1=C(CN2CCOC[C@H]2C(=O)O)N=C(c2nccs2)N[C@H]1c1ccc(F)cc1Cl,CC50 at 120 h,[1],> 100 µM
same,Activity,[2],111%
CCOC(=O)C1=C(CN2CCOC[C@H]2C(=O)O)NC(c2nccs2)=N[C@H]1c1cccc(F)c1,CC50 at 120 h,[1],69 µM
same,Activity,[2],94%
COC(=O)C1=C(CN2CCOC[C@H]2C(=O)O)NC(c2nccs2)=N[C@H]1c1ccc(Cl)c(F)c1,CC50 at 120 h,[1],> 100 µM
same,Activity,[2],25%
same,Activity,[3],2%
same,Activity,[4],7.5%
same,Activity,[5],1%
same,Activity,[6],0.9%
same,Activity,[7],1.7%
same,logD,[8],0.38
same,pKa,[9],1.8
same,pKa,[10],5.9
same,solubility,[11],> 631 µg/mL
same,Papp at 150 µM,[12],2.4 ×10⁻⁶ cm/s
same,"fraction unbound at 5 h, 1 µM",[13],0.031
same,"fraction unbound at 5 h, 1 µM",[14],0.04
same,half-life,[15],2.3 h
same,Vd,[16],2.7 L/kg
same,clearance,[17],40.9 mL/min/kg
same,Cmax,[18],254 ng/mL
same,AUC(0-inf),[19],408 ng·h/mL
same,AUC(0-inf),[20],527 ng·h/mL
same,bioavailability,[21],43.1%
same,AUC(0-inf),[22],20000 ng·h/mL
same,Drug metabolism,[23],Metabolite_Detected
same,Activity,Hepatitis B virus [24],Active
same,Activity,Hepatitis B virus [25],Active
same,Activity,Hepatitis B virus [26],Active
same,Activity,Hepatitis B virus [27],Active
same,inhibition (INH),[28],Not Active
same,Activity,[29],Non-Toxic
same,Kp,in vivo,38
same,Activity,[30],1.5%
same,Activity,[31],1.4%
same,Activity,[32],1.3%
CCOC(=O)C1=C(CN2CCOC[C@H]2C(=O)O)NC(c2nccs2)=N[C@H]1c1ccc(Cl)c(F)c1,CC50 at 120 h,[1],24 µM
CCOC(=O)C1=C(CN2CCOC[C@H]2C(=O)O)NC(c2nccs2)=N[C@H]1c1ccc(F)c(F)c1,CC50 at 120 h,[1],> 100 µM
same,Activity,[2],41%
COC(=O)C1=C(CN2CCOC[C@H]2C(=O)O)NC(c2nccs2)=N[C@H]1c1ccc(Br)c(F)c1,CC50 at 120 h,[1],76 µM
same,Activity,[2],26%
COC(=O)C1=C(CN2CC(F)(F)C[C@H]2C(=O)O)NC(c2nccs2)=N[C@H]1c1ccc(F)c(F)c1,CC50 at 120 h,[1],56 µM
same,Activity,[2],52%
COC(=O)C1=C(CN2CC(F)(F)C[C@H]2C(=O)O)NC(c2nccs2)=N[C@H]1c1ccc(F)cc1F,CC50 at 120 h,[1],> 100 µM
same,Activity,[2],96%
CCOC(=O)C1=C(CN2CCOC[C@H]2C(=O)O)NC(c2nccs2)=N[C@H]1c1cc(F)c(F)c(F)c1,CC50 at 120 h,[1],> 100 µM
same,Activity,[2],72%
